Drawing on ChEMBL document CHEMBL1139444, “Oxazolidinone: search for highly potent antibacterial” (2004), this text covers MIC for twelve compounds.

Usually MIC stands for the smallest concentration in the dilution series that meets the test's criterion for growth inhibition. Lower therefore signals a more susceptible organism.

Common to all, as to format: functional
Assay [1] concerns Bacillus cereus. Nature of the assay: Minimum inhibitory concentration against Bacillus cereus MTCC 430. The method in brief:
(§1)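 Microbroth dilution MIC determination, with results expressed in μg/mL. Where run in triplicate, the highest MIC of the three replicates is the value reported.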

Assay [2] concerns Staphylococcus aureus. Nature of the assay: Minimum inhibitory concentration against Staphylococcus aureus MTCC 96. Put shortly:
as §1

Assay [3] concerns Streptococcus pyogenes. Nature of the assay: Minimum inhibitory concentration against Streptococcus pyogenes MTCC 442. The method in brief:
as §1

Assay [4] has as its system Staphylococcus epidermidis. Nature of the assay: Minimum inhibitory concentration against Staphylococcus epidermidis MTCC 155. Put shortly:
as §1

In assay [5] the test system is Bacillus pumilus. Nature of the assay: Minimum inhibitory concentration against Bacillus pumilus MTCC 1607. Put shortly:
as §1

Assay [6] relates to Enterococcus faecalis. Nature of the assay: Minimum inhibitory concentration against Enterococcus faecalis MTCC 439. The method in brief:
as §1

Assay [7] concerns Staphylococcus aureus. Nature of the assay: Minimum inhibitory concentration against Staphylococcus aureus ATCC 14154. Put shortly:
as §1

Assay [8] deals with Staphylococcus aureus. Nature of the assay: Minimum inhibitory concentration against Staphylococcus aureus ATCC 25923. The method in brief:
as §1

For assay [9], the system named is Klebsiella pneumoniae. Nature of the assay: Minimum inhibitory concentration against Klebsiella pneumoniae ATCC 10031. The method in brief: as §1
Assay [10] has as its system Staphylococcus aureus. Nature of the assay: Minimum inhibitory concentration against Staphylococcus aureus ATCC 29213. The method in brief:
as §1

In assay [11] the test system is Enterococcus faecalis. Nature of the assay: Minimum inhibitory concentration against Enterococcus faecalis ATCC 14506. The method in brief:
as §1

Values after ≈ are worked out from the molar mass of the structure shown.

Turning to `CC(=O)NC[C@H]1CN(c2ccc(N3CCN(C(=O)/C=C/c4ccc(F)cc4)CC3)c(F)c2)C(=O)O1`, the MIC in [1] came to 4 µg/mL (≈ 8.26 µM); in [2], 16 µg/mL (≈ 33 µM); in assay [3], 8 µg/mL (≈ 16.5 µM); in assay [4] it was 2 µg/mL (≈ 4.13 µM); in assay [5], 4 µg/mL (≈ 8.26 µM); in assay [6] it was 4 µg/mL (≈ 8.26 µM).
For the compound `CC(=O)NC[C@H]1CN(c2ccc(N3CCN(C(=O)/C=C/c4ccc(O)c(O)c4)CC3)c(F)c2)C(=O)O1`, the minimal inhibitory concentration (MIC) in [1] was found to be 16 µg/mL (≈ 32.1 µM); in assay [2] it was 8 µg/mL (≈ 16 µM); in assay [3], 16 µg/mL (≈ 32.1 µM); in assay [4], 4 µg/mL (≈ 8.02 µM); in assay [5], 8 µg/mL (≈ 16 µM); in assay [6], 8 µg/mL (≈ 16 µM).
`C/C(S)=N/C[C@H]1CN(c2ccc(N3CCN(C(=O)/C=C/c4ccc5c(c4)OCO5)CC3)c(F)c2)C(=O)O1`: the MIC in assay [1] turned out to be 0.25 µg/mL (≈ 0.475 µM); in assay [2], 1 µg/mL (≈ 1.9 µM); in assay [7] it was 1 µg/mL (≈ 1.9 µM); in [3] it was 4 µg/mL (≈ 7.6 µM); in [4], 1 µg/mL (≈ 1.9 µM); in assay [8] it was 0.5 µg/mL (≈ 0.95 µM). In addition, the minimum inhibitory concentration (MIC) in assay [5] worked out at 0.25 µg/mL (≈ 0.475 µM); in assay [9], 2 µg/mL (≈ 3.8 µM); in assay [10], 1 µg/mL (≈ 1.9 µM); in assay [11], 0.25 µg/mL (≈ 0.475 µM); in [6] it was 8 µg/mL (≈ 15.2 µM).
For the compound `CC(=O)NC[C@H]1CN(c2ccc(N3CCN(C(=O)CO)CC3)c(F)c2)C(=O)O1` [EPEREZOLID], the MIC in [1] is 2 µg/mL (≈ 5.07 µM); in [7] it was 4 µg/mL (≈ 10.1 µM); in assay [3], 4 µg/mL (≈ 10.1 µM); in assay [4], 1 µg/mL (≈ 2.54 µM); in [8], 4 µg/mL (≈ 10.1 µM); in assay [5], 2 µg/mL (≈ 5.07 µM). Also, the MIC in assay [9] is more than 16 µg/mL; in [10], 4 µg/mL (≈ 10.1 µM); in assay [11], 2 µg/mL (≈ 5.07 µM); in assay [6], 4 µg/mL (≈ 10.1 µM).
Turning to `CC(=O)NC[C@H]1CN(c2ccc(N3CCOCC3)c(F)c2)C(=O)O1` [LINEZOLID], the MIC in assay [1] was 2 µg/mL (≈ 5.93 µM); in assay [3], 0.5 µg/mL (≈ 1.48 µM); in assay [4], 2 µg/mL (≈ 5.93 µM); in [5], 1 µg/mL (≈ 2.96 µM); in assay [9], more than 16 µg/mL.
Regarding `CC(=O)NC[C@H]1CN(c2ccc(N3CCN(C(=O)/C=C/c4ccc(NC(C)=O)cc4)CC3)c(F)c2)C(=O)O1`, the MIC came to 4 µg/mL (≈ 7.64 µM) in assay [1]; 8 µg/mL (≈ 15.3 µM) in [2]; 8 µg/mL (≈ 15.3 µM) in assay [3]; 4 µg/mL (≈ 7.64 µM) in assay [4]; 8 µg/mL (≈ 15.3 µM) in assay [5]; 4 µg/mL (≈ 7.64 µM) in assay [6].
`CC(=O)NC[C@H]1CN(c2ccc(N3CCN(C(=O)/C=C/c4ccc([N+](=O)[O-])cc4)CC3)c(F)c2)C(=O)O1`: the MIC in [1] worked out at 1 µg/mL (≈ 1.95 µM); in assay [2], 4 µg/mL (≈ 7.82 µM); in [3], 1 µg/mL (≈ 1.95 µM); in assay [4], 4 µg/mL (≈ 7.82 µM); in assay [5] it was 2 µg/mL (≈ 3.91 µM); in assay [6], 4 µg/mL (≈ 7.82 µM).
`CC(=O)NC[C@H]1CN(c2ccc(N3CCN(C(=O)/C=C/c4ccc(O)cc4)CC3)c(F)c2)C(=O)O1`: the MIC in [1] was 0.5 µg/mL (≈ 1.04 µM); in [2], 2 µg/mL (≈ 4.14 µM); in [7] it was 2 µg/mL (≈ 4.14 µM); in assay [3], 2 µg/mL (≈ 4.14 µM); in assay [4], 0.25 µg/mL (≈ 0.518 µM); in assay [8] it was 1 µg/mL (≈ 2.07 µM). Also, the MIC in assay [5] was 1 µg/mL (≈ 2.07 µM); in assay [9] it was more than 16 µg/mL; in assay [10], 2 µg/mL (≈ 4.14 µM); in [11], 2 µg/mL (≈ 4.14 µM); in assay [6] it was 1 µg/mL (≈ 2.07 µM).
Turning to `CC(=O)NC[C@H]1CN(c2ccc(N3CCN(C(=O)/C=C/c4ccc5c(c4)OCO5)CC3)c(F)c2)C(=O)O1`, the MIC in assay [1] was found to be 1 µg/mL (≈ 1.96 µM); in assay [2], 2 µg/mL (≈ 3.92 µM); in assay [7], 2 µg/mL (≈ 3.92 µM); in assay [3], 2 µg/mL (≈ 3.92 µM); in [4], 1 µg/mL (≈ 1.96 µM); in assay [8], 4 µg/mL (≈ 7.84 µM). Further, the MIC is 1 µg/mL (≈ 1.96 µM) in assay [5]; more than 16 µg/mL in [9]; 4 µg/mL (≈ 7.84 µM) in assay [10]; 2 µg/mL (≈ 3.92 µM) in [11]; 1 µg/mL (≈ 1.96 µM) in assay [6].
As to `CC(=O)NC[C@H]1CN(c2ccc(N3CCN(C(=O)/C=C/c4ccc(-c5ccccc5)cc4)CC3)c(F)c2)C(=O)O1`, the MIC in [1], in assay [2], in assay [3], in assay [4], in assay [5] and in assay [6] was more than 16 µg/mL each time.
Regarding `CC(=O)NC[C@H]1CN(c2ccc(N3CCN(C(=O)/C=C/c4cccc(O)c4)CC3)c(F)c2)C(=O)O1`, the MIC in [1] amounted to 0.5 µg/mL (≈ 1.04 µM); in assay [2] it was 2 µg/mL (≈ 4.14 µM); in assay [7], 4 µg/mL (≈ 8.29 µM); in [3], 2 µg/mL (≈ 4.14 µM); in assay [4], 0.25 µg/mL (≈ 0.518 µM); in assay [8], 4 µg/mL (≈ 8.29 µM). For the same compound, the MIC in assay [5] was 0.5 µg/mL (≈ 1.04 µM); in assay [9], more than 16 µg/mL; in assay [10], 1 µg/mL (≈ 2.07 µM); in assay [11], 1 µg/mL (≈ 2.07 µM); in assay [6], 1 µg/mL (≈ 2.07 µM).
Regarding `CC(=O)NC[C@H]1CN(c2ccc(N3CCN(C(=O)/C=C/c4ccc(OC(C)=O)c(OC(C)=O)c4)CC3)c(F)c2)C(=O)O1`, the MIC in assay [1] was 2 µg/mL (≈ 3.43 µM); in [2], 4 µg/mL (≈ 6.87 µM); in assay [3], 4 µg/mL (≈ 6.87 µM); in assay [4] it was 1 µg/mL (≈ 1.72 µM); in assay [5], 2 µg/mL (≈ 3.43 µM); in assay [6] it was 2 µg/mL (≈ 3.43 µM).
